In paper PMC3838623 (Journal of Pharmaceutical Sciences, 2013):
Read-outs that look alike come from different tables or passages of the source.

What was measured:
[1] = test system: plasma proteins (human plasma); assay: Reiterated stepwise equilibrium dialysis, plasma protein binding; type: in vitro ADME; details: two-sided ANOVA
Summary of the method: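 Human plasma spiked with test compound (final 10^6, 10^4 or 10^2 pM) was placed in a 1.0 mL dialysis sac inside a buffer chamber pre-coated with compound-containing buffer. Compound was present in both chambers at inner–outer ratios of 100:1 or 50:1. Dialysis ran 4–5 h at 37 ± 2°C with slow rotation, in triplicate, with radioactivity counting. % bound relative to pre-incubation; mean (SD) analysed by two-sided ANOVA for gender and concentration.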

[2] = cited from earlier work
plasma proteins [3] = details: liraglutide concentration 10^2 pM, cited from earlier work
plasma proteins [4] = details: cited from earlier work

Row | Substance | estimated difference in protein binding, 10^2 pM compared with 10^4 pM ([1]; p = 0.581) | estimated difference in protein-bound liraglutide, females vs. males ([1]; p = 0.593) | plasma half-life [2] | liraglutide pharmacokinetics in renal impairment ([2]; subjects with mild-to-severe renal impairment versus healthy subjects) | mean (SD) unbound percentage (plasma proteins [3]; healthy subjects) | mean (SD) unbound percentage (plasma proteins [3]; subjects with mild hepatic impairment) | plasma protein binding (plasma proteins [4])
1 | liraglutide | 0.05% | −0.18% | approximately 13 h | not altered | 0.53% (0.46) | 0.59% (0.61) | 
2 | exenatide: GLP-1 receptor agonist with shorter duration of action, twice-daily administration |  |  |  |  |  |  | does not demonstrate significant levels of plasma protein binding
